# The source made the active and inactive calls. The calls are words filed in the database; no cut-off is given here.
# Assays:
# [1] = molecular target: 5-hydroxytryptamine receptor 2A (Rattus norvegicus, UniProt P14842); assay: Displacement of [3H]Ketanserin from rat cortex 5-HT2A receptor by liquid scintillation counter
# How it was run: (§1)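 Competition binding. 5-HT1A: rat hippocampus, [3H]-8-OH-DPAT. 5-HT2A: rat cortex, [3H]-ketanserin. D2: rat striatum, [3H]-spiperone. 5-HT6: human receptor stably in HEK293, [3H]-LSD. 5-HT7: human receptor stably in HEK293, [3H]-5-CT. Vacuum filtration on GF/B filters, ice-cold washes, scintillation counting.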
# [2] = molecular target: 5-hydroxytryptamine receptor 7 (Homo sapiens, UniProt P34969); assay: Displacement of [3H]5-CT form human cloned 5HT7 receptor expressed in human HEK293 cells by liquid scintillation counter; type: cell-based; how it was run: as §1
# [3] = molecular target: 5-hydroxytryptamine receptor 6 (Homo sapiens, UniProt P50406); assay: Displacement of [3H]-LSD from human full length cloned 5HT6 receptor expressed in human HEK293 cells by liquid scintillation counter; type: cell-based; how it was run: as §1
# [4] = molecular target: T1, 5-hydroxytryptamine receptor 1A (Rattus norvegicus, UniProt P19327); assay: Displacement of [3H]8-OH-DPAT from rat hippocampus 5-HT1A receptor by liquid scintillation counter; type: tissue-based; how it was run: as §1
# T1 sequence (P19327 whole entry): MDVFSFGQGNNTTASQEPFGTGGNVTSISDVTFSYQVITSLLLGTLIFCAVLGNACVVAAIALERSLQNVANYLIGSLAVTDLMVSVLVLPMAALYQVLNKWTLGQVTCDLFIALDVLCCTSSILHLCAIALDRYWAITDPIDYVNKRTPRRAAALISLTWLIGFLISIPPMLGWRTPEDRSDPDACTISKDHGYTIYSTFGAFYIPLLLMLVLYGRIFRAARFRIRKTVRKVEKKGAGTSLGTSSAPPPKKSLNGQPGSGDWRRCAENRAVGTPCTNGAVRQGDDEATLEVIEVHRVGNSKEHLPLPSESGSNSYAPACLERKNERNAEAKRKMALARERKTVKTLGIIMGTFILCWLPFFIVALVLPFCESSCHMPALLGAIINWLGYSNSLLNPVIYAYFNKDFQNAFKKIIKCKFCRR
# Rattus norvegicus [5] = assay: Anxiolytic activity in Wistar rat assessed as increase in open arm entries at 5 mg/kg after 5 mins by plus-maze test (reference value: 26.3 +/- 2.1 %); type: functional
# Rattus norvegicus [6] = assay: Anxiolytic activity in Wistar rat assessed as increase in open arm entries at 2.5 mg/kg after 5 mins by plus-maze test (reference value: 26.3 +/- 2.1 %); type: functional
# Rattus norvegicus [7] = assay: Anxiolytic activity in Wistar rat assessed as increase in open arm entries at 1.25 mg/kg after 5 mins by plus-maze test (reference value: 26.3 +/- 2.1 %); type: functional
# Rattus norvegicus [8] = assay: Anxiolytic activity in Wistar rat assessed as increase in time spent in open arms at 5 mg/kg after 5 mins by plus-maze test (reference value: 13 +/- 2.3 %); type: functional
# Rattus norvegicus [9] = assay: Anxiolytic activity in Wistar rat assessed as increase in time spent in open arms at 2.5 mg/kg after 5 mins by plus-maze test (reference value: 13 +/- 2.3 %); type: functional
# Rattus norvegicus [10] = assay: Anxiolytic activity in Wistar rat assessed as increase in time spent in open arms at 1.25 mg/kg after 5 mins by plus-maze test (reference value: 13 +/- 2.3 %); type: functional
# Mus musculus [11] = assay: […] activity in ip dosed Swiss albino mouse assessed as inhibition of DOI-induced head twitches administered 20 mins before DOI challenge measured for 20 mins; type: functional; conditions: for ED50: read-out: ID50 (the source's name)
# Mus musculus [12] = assay: Antipsychotic activity in CD1 mouse assessed as reduction in spontaneous locomotor activity measuring number of crossings at 0.5 to 1 mg/kg every 5 mins for 1 hr; type: functional, organism-based
# How it was run: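 Male CD-1 mice; compound or reference ip 30 min before test plus vehicle. After 30 min habituation in individual cages, crossings counted over 1 h, recorded every 5 min; mean ± SEM; one-way ANOVA, Bonferroni.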
# Mus musculus [13] = species on record: Mus musculus; assay: Antipsychotic activity in CD1 mouse assessed as inhibition of MK-801-induced hyperactivity measuring number of crossings measured every 5 mins for 1 hr; type: functional, organism-based
# How it was run: (§2)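 Male CD-1 mice, one per cage, habituated 30 min; photobeam crossings (ambulation) then counted over 1 h, logged every 5 min. Drugs suspended in 1% aqueous Tween 80 and given ip at 10 ml/kg, 30 min before test. For hyperactivity, MK-801 (0.2 mg/kg, in distilled water) was given ip 15 min before test. 5–10 mice/dose; mean ± SEM, one-way ANOVA with Bonferroni test.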
# [14] = Selectivity ratio of compound Ki for rat hippocampus 5-HT1A receptor to human 5HT7 receptor; type: tissue-based
# How it was run: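 Ratio of Ki values from competition binding: rat hippocampus 5-HT1A with [3H]-8-OH-DPAT versus human 5-HT7 in HEK293 with [3H]-5-CT; Ki by Cheng–Prusoff from 7–9 concentrations in triplicate.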
# [15] = molecular target: T2, D(4) dopamine receptor (Homo sapiens) (UniProt P21917); assay: Displacement of [3H]-methylspiperone from human cloned dopamine D4 receptor expressed in HEK293 cells at 10 '-7 M by liquid scintillation counter; type: cell-based
# T2 sequence (whole entry): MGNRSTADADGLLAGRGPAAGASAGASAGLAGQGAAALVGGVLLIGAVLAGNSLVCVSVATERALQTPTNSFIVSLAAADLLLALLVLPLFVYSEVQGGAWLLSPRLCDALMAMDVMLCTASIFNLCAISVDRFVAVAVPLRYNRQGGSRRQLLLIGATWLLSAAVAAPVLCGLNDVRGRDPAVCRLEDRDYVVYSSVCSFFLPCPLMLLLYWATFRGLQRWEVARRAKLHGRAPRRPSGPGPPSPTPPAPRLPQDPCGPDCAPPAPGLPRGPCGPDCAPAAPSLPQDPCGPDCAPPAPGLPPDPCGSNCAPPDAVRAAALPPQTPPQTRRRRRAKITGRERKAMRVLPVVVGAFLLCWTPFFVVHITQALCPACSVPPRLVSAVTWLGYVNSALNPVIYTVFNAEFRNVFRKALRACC
# [16] = molecular target: D(3) dopamine receptor (Homo sapiens) (UniProt P35462); assay: Displacement of [3H]-methylspiperone from human cloned dopamine D3 receptor expressed in HEK293 cells at 10 '-6 M by liquid scintillation counter; type: cell-based
# [17] = molecular target: D(3) dopamine receptor (Homo sapiens) (UniProt P35462); assay: Displacement of [3H]-methylspiperone from human cloned dopamine D3 receptor expressed in HEK293 cells at 10 '-7 M by liquid scintillation counter; type: cell-based
# [18] = molecular target: T2, D(4) dopamine receptor (Homo sapiens); assay: Displacement of [3H]-methylspiperone from human cloned dopamine D4 receptor expressed in HEK293 cells at 10 '-6 M by liquid scintillation counter; type: cell-based
# Mus musculus [19] = assay: Antidepressant activity in Swiss albino mouse assessed as reduction in immobility time at 20 mg/kg measured for 4 mins by forced swim test; type: functional; design: scale not given: the % may be the effect or the level left
# How it was run: (§3)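 Porsolt forced swim in male Swiss albino mice. Drugs ip (10 ml/kg; 1% Tween 80 suspension, imipramine in water) 30 min before. Cylinder 25 cm high, 10 cm diameter, 6 cm water at 23–25 °C, 6 min session; immobility scored over final 4 min. 5–10 mice/dose; one-way ANOVA with Bonferroni.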
# Mus musculus [20] = assay: Antidepressant activity in Swiss albino mouse assessed as reduction in immobility time at 10 mg/kg measured for 4 mins by forced swim test; type: functional; design: scale not given: the % may be the effect or the level left; how it was run: as §3
# Mus musculus [21] = assay: Antidepressant activity in mouse assessed as spontaneous locomotor activity 10 to 30 mg/kg; type: functional, organism-based
# How it was run: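 Swiss albino mice given the forced swim doses ip 30 min before; placed individually in cages and channel crossings counted from 2 to 6 min with a multichannel activity monitor, matching the swim test observation period.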
# Mus musculus [22] = assay: […] activity in Swiss albino mouse assessed as inhibition of apomorphine-induced climbing behavior administered 10 mins before apomorphine challenge measured for 2 mins; type: functional
# How it was run: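 Male Swiss albino mice; compounds ip in 1% Tween 80 suspension, 10 min before apomorphine 3 mg/kg. Climbing time (2–4 paws on bar wall) recorded for 2 min starting 20 min after apomorphine.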
# D(2) dopamine receptor = D(2) dopamine receptor (Rattus norvegicus, UniProt P61169); assay: Displacement of [3H]-spiperone from rat striatum dopamine D2 receptor by liquid scintillation counter; how it was run: as §1
# Mus musculus [23] = assay: Antipsychotic activity in CD1 mouse assessed as reduction in spontaneous locomotor activity measuring number of crossings at 1.25 to 5 mg/kg every 5 mins for 1 hr; type: functional, organism-based; how it was run: as §2
# Sequence of 5-hydroxytryptamine receptor 6 (P50406 whole entry): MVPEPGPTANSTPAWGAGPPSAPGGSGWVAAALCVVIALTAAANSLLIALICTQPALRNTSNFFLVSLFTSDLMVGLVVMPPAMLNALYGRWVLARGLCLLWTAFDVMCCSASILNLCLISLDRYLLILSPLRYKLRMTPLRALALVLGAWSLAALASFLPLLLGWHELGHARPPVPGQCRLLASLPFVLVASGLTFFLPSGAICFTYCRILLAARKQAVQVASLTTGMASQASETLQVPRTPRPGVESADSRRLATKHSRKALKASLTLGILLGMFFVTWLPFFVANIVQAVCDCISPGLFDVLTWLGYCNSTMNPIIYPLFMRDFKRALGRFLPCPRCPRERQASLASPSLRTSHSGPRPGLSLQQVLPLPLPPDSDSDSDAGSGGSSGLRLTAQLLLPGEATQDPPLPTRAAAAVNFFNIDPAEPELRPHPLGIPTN
# Sequence of 5-hydroxytryptamine receptor 2A (P14842 whole entry): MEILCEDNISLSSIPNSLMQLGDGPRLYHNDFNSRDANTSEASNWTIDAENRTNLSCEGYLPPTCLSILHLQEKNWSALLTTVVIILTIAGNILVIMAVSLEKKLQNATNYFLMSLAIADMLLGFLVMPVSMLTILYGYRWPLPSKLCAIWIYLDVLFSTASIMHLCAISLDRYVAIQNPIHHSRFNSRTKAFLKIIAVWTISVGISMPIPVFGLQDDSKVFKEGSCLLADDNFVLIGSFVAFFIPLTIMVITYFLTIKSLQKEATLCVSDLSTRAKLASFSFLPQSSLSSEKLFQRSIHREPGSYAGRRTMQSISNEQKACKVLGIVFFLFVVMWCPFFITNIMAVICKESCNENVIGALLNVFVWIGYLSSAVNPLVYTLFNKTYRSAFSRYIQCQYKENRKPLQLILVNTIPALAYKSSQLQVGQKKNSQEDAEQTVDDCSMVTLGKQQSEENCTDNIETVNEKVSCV
# Sequence of 5-hydroxytryptamine receptor 7 (P34969 whole entry): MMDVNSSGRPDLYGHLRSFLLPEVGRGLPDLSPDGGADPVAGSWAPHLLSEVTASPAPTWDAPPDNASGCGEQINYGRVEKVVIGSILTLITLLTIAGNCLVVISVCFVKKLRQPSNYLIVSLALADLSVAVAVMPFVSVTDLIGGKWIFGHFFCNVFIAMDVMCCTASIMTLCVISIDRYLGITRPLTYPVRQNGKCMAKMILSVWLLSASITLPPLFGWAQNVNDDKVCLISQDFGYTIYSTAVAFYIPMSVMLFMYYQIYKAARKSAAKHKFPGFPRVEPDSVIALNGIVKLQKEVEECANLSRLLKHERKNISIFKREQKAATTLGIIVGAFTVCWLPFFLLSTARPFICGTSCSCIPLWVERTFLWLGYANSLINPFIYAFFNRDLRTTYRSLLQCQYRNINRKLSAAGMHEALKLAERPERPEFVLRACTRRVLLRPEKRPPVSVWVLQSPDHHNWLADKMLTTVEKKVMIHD
# Sequence of D(3) dopamine receptor (Homo sapiens) (P35462 whole entry): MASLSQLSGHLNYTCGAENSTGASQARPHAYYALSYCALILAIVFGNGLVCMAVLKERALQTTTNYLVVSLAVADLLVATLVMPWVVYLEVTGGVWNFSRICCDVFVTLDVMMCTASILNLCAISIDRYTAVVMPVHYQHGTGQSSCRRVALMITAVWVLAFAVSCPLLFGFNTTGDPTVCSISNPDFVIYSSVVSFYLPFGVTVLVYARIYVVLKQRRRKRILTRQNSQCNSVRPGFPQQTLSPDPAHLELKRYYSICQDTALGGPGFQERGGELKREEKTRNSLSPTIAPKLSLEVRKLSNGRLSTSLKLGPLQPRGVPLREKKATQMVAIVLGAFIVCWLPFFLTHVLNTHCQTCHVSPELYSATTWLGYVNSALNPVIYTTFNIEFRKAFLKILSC
# Sequence of D(2) dopamine receptor (P61169 whole entry): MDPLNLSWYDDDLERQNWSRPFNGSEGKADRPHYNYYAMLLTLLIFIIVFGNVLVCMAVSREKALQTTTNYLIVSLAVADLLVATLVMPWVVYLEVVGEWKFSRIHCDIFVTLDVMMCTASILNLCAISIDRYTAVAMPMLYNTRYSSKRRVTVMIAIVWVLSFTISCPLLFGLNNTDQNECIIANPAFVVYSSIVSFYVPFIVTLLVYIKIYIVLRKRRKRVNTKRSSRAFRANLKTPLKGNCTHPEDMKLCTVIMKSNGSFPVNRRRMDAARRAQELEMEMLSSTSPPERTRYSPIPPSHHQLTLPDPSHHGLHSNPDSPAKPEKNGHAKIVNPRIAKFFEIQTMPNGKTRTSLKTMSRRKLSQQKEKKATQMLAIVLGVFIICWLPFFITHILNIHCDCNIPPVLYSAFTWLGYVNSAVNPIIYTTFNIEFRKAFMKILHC
structure (smiles),measurement,setting,value
O=S(=O)(NCCCCN1CCN(c2cccc(Cl)c2)CC1)c1ccc2ncccc2c1,Ki,[1],42 nM
O=S(=O)(NCCCCN1CCN(c2cccc(Cl)c2)CC1)c1cccc2cccnc12,Ki,[2],25 nM
same,Ki,[3],3760 nM
same,Ki,[4],74 nM
same,Ki,[1],152 nM
CN1C(=O)CN=C(c2ccccc2)c2cc(Cl)ccc21 [DIAZEPAM],Activity,Rattus norvegicus [5],35.4%
same,Activity,Rattus norvegicus [6],46.6%
same,Activity,Rattus norvegicus [7],63.7%
same,Activity,Rattus norvegicus [8],21.8%
same,Activity,Rattus norvegicus [9],28.5%
same,Activity,Rattus norvegicus [10],29.7%
O=S(=O)(NCCCCCN1CCN(c2ccc(Cl)cc2)CC1)c1cnc2ccccc2c1,Ki,[4],5800 nM
same,Ki,[1],114 nM
O=C(c1ccc(F)cc1)C1CCN(CCn2c(=O)[nH]c3ccccc3c2=O)CC1 [KETANSERIN],ED50,Mus musculus [11],0.12 mg/kg
O=S(=O)(c1ccc2cccnc2c1)N1CCC(CN2CCN(c3ccc(Cl)cc3)CC2)CC1,Ki,[4],338 nM
same,Ki,[1],761 nM
O=S(=O)(NCCCCN1CCN(c2cccc(Cl)c2)CC1)c1ccc2ccccc2c1,Ki,[4],497 nM
same,Ki,[1],22 nM
O=C(CCCN1CCC(O)(c2ccc(Cl)cc2)CC1)c1ccc(F)cc1,Activity,Mus musculus [12],Active
same,inhibition,Mus musculus [13],Dose-dependent effect
O=S(=O)(NCCCCN1CCN(c2cccc(Cl)c2)CC1)c1cccc2ccccc12,Ratio Ki,[14],10
same,Ki,[2],36 nM
same,Ki,[3],127 nM
same,Ki,[4],397 nM
same,Ki,[1],268 nM
O=S(=O)(NCCCCN1CCN(c2ccc(Cl)cc2)CC1)c1ccc2ncccc2c1,Ki,[4],2030 nM
same,Ki,[1],44 nM
O=S(=O)(NCCCCN1CCN(c2ccc(Cl)cc2)CC1)c1ccc2cccnc2c1,Ki,[2],381 nM
same,Ki,[3],1730 nM
same,Ki,[4],868 nM
same,Ki,[1],63 nM
O=S(=O)(NCCCN1CCN(c2ccc(Cl)cc2)CC1)c1cncc2ccccc12,Ki,[4],888 nM
O=S(=O)(c1cnc2ccccc2c1)N1CCC(CN2CCN(c3ccc(Cl)cc3)CC2)CC1,Ki,[4],462 nM
same,Ki,[1],6000 nM
O=S(=O)(NCCCN1CCN(c2cccc(Cl)c2)CC1)c1cnc2ccccc2c1,Ki,[1],206 nM
O=S(=O)(NCCCCN1CCN(c2ccc(Cl)cc2)CC1)c1cncc2ccccc12,Ki,[4],1000 nM
same,Ki,[1],211 nM
O=S(=O)(NCCCCN1CCN(c2cccc(Cl)c2)CC1)c1cnc2ccccc2c1,inhibition,[15],30%
same,inhibition,[16],94%
same,inhibition,[17],70%
same,Ki,[1],22 nM
O=S(=O)(NCCCCN1CCN(c2ccc(Cl)cc2)CC1)c1cnc2ccccc2c1,inhibition,[18],78%
same,inhibition,[15],37%
same,inhibition,[16],82%
same,inhibition,[17],46%
same,Ki,[4],771 nM
same,Ki,[1],56 nM
CN(C)CCCN1c2ccccc2CCc2ccccc21.Cl [IMIPRAMINE HYDROCHLORIDE],Activity,Mus musculus [19],52%
same,Activity,Mus musculus [20],26.5%
Cl.O=S(=O)(c1cnc2ccccc2c1)N1CCC(CCN2CCN(c3ccc(Cl)cc3)CC2)CC1,Activity,Mus musculus [21],inactive
same,inhibition,Mus musculus [22],Dose-dependent effect
same,ED50,Mus musculus [22]; read-out: ID50 (the source's name),25 mg/kg
same,inhibition,Mus musculus [11],Dose-dependent effect
same,ED50,Mus musculus [11],5.12 mg/kg
same,inhibition,[18],90%
same,inhibition,[15],63%
same,inhibition,[16],90%
same,inhibition,[17],52%
same,Ki,D(2) dopamine receptor,56 nM
same,Ratio Ki,[14],207
same,Ki,[2],40 nM
same,Ki,[3],24800 nM
same,Ki,[4],8300 nM
same,Ki,[1],31 nM
CN1CCN(C2=Nc3cc(Cl)ccc3Nc3ccccc32)CC1,Activity,Mus musculus [23],Active
same,inhibition,Mus musculus [13],Dose-dependent effect

# From ChEMBL document CHEMBL1949570, “Quinoline- and isoquinoline-sulfonamide derivatives of LCAP as potent CNS multi-receptor-5-HT1A/5-HT2A/5-HT7 and D2/D3/D4-agents: the synthesis and pharmacological evaluation” (Bioorg Med Chem, 2012)
